One may read the Ki as a measure of affinity in units of concentration, obtained from inhibition or displacement. Low readings indicate tighter binding, high ones weaker binding.

Here are results for 30 compounds from BindingDB's records for doi:10.1021/jm00031a021 (Tap Pharmaceuticals, 1994).

This assay addresses T1, Gonadotropin-releasing hormone receptor (Rattus norvegicus, UniProt P30969).
T1 sequence (P30969 whole entry): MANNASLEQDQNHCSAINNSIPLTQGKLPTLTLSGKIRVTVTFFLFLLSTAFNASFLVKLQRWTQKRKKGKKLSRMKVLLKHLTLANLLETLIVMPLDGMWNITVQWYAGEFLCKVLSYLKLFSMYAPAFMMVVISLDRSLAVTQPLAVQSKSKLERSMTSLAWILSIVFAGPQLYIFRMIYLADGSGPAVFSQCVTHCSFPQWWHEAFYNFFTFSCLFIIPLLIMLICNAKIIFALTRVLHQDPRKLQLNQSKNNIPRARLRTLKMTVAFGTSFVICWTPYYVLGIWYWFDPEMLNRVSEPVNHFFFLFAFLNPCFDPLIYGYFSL
The assay can be described thus: Inhibition of the in vitro binding of [125I]-labeled leuprolide to the rat pituitary luteinizing hormone releasing hormone (LHRH) receptor. A digest of the protocol: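 Rat pituitary LHRH receptor binding with 125I-labeled leuprolide as radioligand. pKI is the negative log of the analogue concentration inhibiting 50% of tracer binding. Compounds tested as TFA salts.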

Molecules are shown by their SMILES. Where a SMILES comes first, the peptide text is derived from it. [ ]: non-standard residue; d: D form. The star is where a group is joined. Propanoyl(3-(4-F-phenyl)) = O=C(CCc1ccc(F)cc1)*; Propanoyl(3-(4-Cl-Ph)) = O=C(CCc1ccc(Cl)cc1)*; Desaminotyrosyl = O=C(CCc1ccc(O)cc1)*; d1Nal = N[C@H](Cc1cccc2ccccc12)C(=O)O; Lys(iPr) = CC(C)NCCCC[C@H](N)C(=O)O; NMeY = CN[C@@H](Cc1ccc(O)cc1)C(=O)O; Nicotinoyl = O=C(c1cccnc1)*; X1 = O=C(Cc1ccc(O)cc1)*

`CCNC(=O)[C@H]1CCCN1C(=O)[C@H](CCCN=C(N)N)NC(=O)[C@H](CC(C)C)NC(=O)[C@@H](Cc1c[nH]c2ccccc12)NC(=O)[C@H](Cc1ccc(O)cc1)NC(=O)[C@H](CO)NC(=O)[C@H](Cc1c[nH]c2ccccc12)NC(=O)[C@@H](N)Cc1ccccc1` displayed a Ki of 83.2 nM. In turn, `CCNC(=O)[C@H]1CCCN1C(=O)[C@H](CCCN=C(N)N)NC(=O)[C@H](CC(C)C)NC(=O)[C@@H](Cc1ccc(O)cc1)NC(=O)[C@@H](Cc1ccc(O)cc1)NC(=O)[C@H](CO)NC(=O)[C@H](Cc1c[nH]c2ccccc12)NC(=O)CCc1ccc(F)cc1` registered a Ki of 0.038 nM. This Ki is about 2200-fold lower than that of the compound before. The compound `CCNC(=O)[C@H]1CCCN1C(=O)[C@H](CCCN=C(N)N)NC(=O)[C@H](CC(C)C)NC(=O)[C@@H](Cc1c[nH]c2ccccc12)NC(=O)[C@H](Cc1ccc(O)cc1)NC(=O)[C@H](CO)NC(=O)[C@H](Cc1cccc2ccccc12)NC(=O)CCc1ccc(F)cc1` yielded a Ki of 0.017 nM.

Turning to `CCNC(=O)[C@H]1CCCN1C(=O)[C@H](CCCN=C(N)N)NC(=O)[C@H](CC(C)C)NC(=O)[C@@H](Cc1c[nH]c2ccccc12)NC(=O)[C@H](Cc1ccc(O)cc1)NC(=O)[C@@H]1CC(O)CN1C(=O)[C@H](Cc1c[nH]c2ccccc12)NC(=O)CCc1ccc(F)cc1` (stereo not given in full), the Ki was found to be 1.29 nM. This Ki lies about 76-fold higher than the previous one. In turn, `CCNC(=O)[C@H]1CCCN1C(=O)[C@H](CCCN=C(N)N)NC(=O)[C@H](CC(C)C)NC(=O)[C@@H](Cc1c[nH]c2ccccc12)NC(=O)[C@H](Cc1ccc(O)cc1)NC(=O)[C@H](CO)NC(=O)C(Cc1cccc2ccccc12)NC(=O)CCc1ccc(F)cc1` (stereo not given in full) yielded an inhibitory constant (Ki) of 0.017 nM. The compound `CCNC(=O)[C@@H]1CCCN1C(=O)[C@H](CCCN=C(N)N)NC(=O)[C@H](CC(C)C)NC(=O)[C@@H](Cc1c[nH]c2ccccc12)NC(=O)[C@H](Cc1ccc(O)cc1)NC(=O)[C@H](CO)NC(=O)[C@@H](Cc1c[nH]c2ccccc12)NC(=O)c1cc2ccccc2[nH]1` returned a Ki of 0.076 nM. `CCNC(=O)[C@@H]1CCCN1C(=O)[C@H](CCCN=C(N)N)NC(=O)[C@H](CC(C)C)NC(=O)[C@@H](Cc1c[nH]c2ccccc12)NC(=O)[C@H](Cc1ccc(O)cc1)NC(=O)[C@H](CO)NC(=O)[C@H](Cc1c[nH]c2ccccc12)NC(=O)CCc1cccc(F)c1` yielded a Ki of 1.35 nM. As to `CCNC(=O)[C@H]1CCCN1C(=O)[C@H](CCCN=C(N)N)NC(=O)[C@H](CC(C)C)NC(=O)[C@@H](Cc1c[nH]c2ccccc12)NC(=O)[C@H](Cc1ccc(O)cc1)N(C)C(=O)[C@H](CO)NC(=O)[C@H](Cc1c[nH]c2ccccc12)NC(=O)CCc1ccc(F)cc1`, the Ki worked out at 0.033 nM. `CCNC(=O)[C@@H]1CCCN1C(=O)[C@H](CCCN=C(N)N)NC(=O)[C@H](CC(C)C)NC(=O)[C@@H](Cc1c[nH]c2ccccc12)NC(=O)[C@H](Cc1ccc(O)cc1)NC(=O)[C@H](CO)NC(=O)[C@H](Cc1c[nH]c2ccccc12)NC(=O)CCc1ccc(F)cc1F` came in with a Ki of 0.04 nM. In turn, `CCNC(=O)[C@@H]1CCCN1C(=O)[C@H](CCCN=C(N)N)NC(=O)[C@H](CC(C)C)NC(=O)[C@@H](Cc1c[nH]c2ccccc12)NC(=O)[C@H](Cc1ccc(O)cc1)NC(=O)[C@H](CO)NC(=O)[C@H](Cc1c[nH]c2ccccc12)NC(=O)c1cc2ccccc2[nH]1` showed a Ki of 17 nM. Compound `CCNC(=O)[C@H]1CCCN1C(=O)[C@H](CCCN=C(N)N)NC(=O)[C@H](CC(C)C)NC(=O)[C@@H](CCCCNC(=O)c1cccnc1)NC(=O)[C@H](Cc1ccc(O)cc1)N(C)C(=O)[C@H](CO)NC(=O)[C@H](Cc1c[nH]c2ccccc12)NC(=O)CCc1cccc(F)c1` gave a Ki of 0.026 nM. This Ki is about 650-fold lower than that of the compound before. Regarding `CCNC(=O)[C@H]1CCCN1C(=O)[C@H](CCCN=C(N)N)NC(=O)[C@H](CC(C)C)NC(=O)[C@@H](Cc1c[nH]c2ccccc12)NC(=O)[C@H](Cc1ccc(O)cc1)N(C)C(=O)[C@H](CO)NC(=O)[C@H](Cc1c[nH]c2ccccc12)NC(=O)CCc1ccc(Cl)cc1`, the affinity, expressed as Ki, was 0.071 nM. The same measure for `CCNC(=O)[C@@H]1CCCN1C(=O)[C@H](CCCN=C(N)N)NC(=O)[C@H](CC(C)C)NC(=O)[C@@H](Cc1c[nH]c2ccccc12)NC(=O)[C@H](Cc1ccc(O)cc1)NC(=O)[C@H](CO)NC(=O)[C@H](Cc1c[nH]c2ccccc12)NC(=O)Cc1ccc(O)cc1` (X1-WSY[dW]LRP-NHEt): 0.813 nM; for `CCNC(=O)[C@H]1CCCN1C(=O)[C@H](CCCN=C(N)N)NC(=O)[C@H](CC(C)C)NC(=O)[C@@H](Cc1c[nH]c2ccccc12)NC(=O)[C@H](Cc1ccc(O)cc1)NC(=O)[C@H](CO)NC(=O)[C@H](Cc1c[nH]c2ccccc12)NC(=O)CCc1ccc(Cl)cc1`: 0.076 nM; for `CCNC(=O)[C@@H]1CCCN1C(=O)[C@H](CCCN=C(N)N)NC(=O)[C@H](CC(C)C)NC(=O)[C@@H](Cc1c[nH]c2ccccc12)NC(=O)[C@H](Cc1ccc(O)cc1)NC(=O)[C@H](CO)NC(=O)[C@H](Cc1c[nH]c2ccccc12)NC(=O)Cc1ccc(C(F)(F)F)cc1`: 0.646 nM. `CC(C)C[C@H](NC(=O)[C@@H](CCCCNC(=O)c1cccnc1)NC(=O)[C@H](Cc1ccc(O)cc1)N(C)C(=O)[C@H](CO)NC(=O)[C@H](Cc1cccc2ccccc12)NC(=O)CCc1ccc(F)cc1)C(=O)N[C@@H](CCCCNC(C)C)C(=O)N1CCC[C@@H]1C(N)=O`: affinity was put at a Ki of 0.016 nM. In turn, `CCNC(=O)[C@H]1CCCN1C(=O)[C@H](CCCN=C(N)N)NC(=O)[C@H](CC(C)C)NC(=O)[C@@H](CCCCNC(=O)c1cccnc1)NC(=O)[C@H](Cc1ccc(O)cc1)NC(=O)[C@H](CO)NC(=O)C(Cc1c[nH]c2ccccc12)NC(=O)CCc1ccc(F)cc1` (stereo not given in full) gave a Ki of 0.347 nM. Compared with the last compound, the Ki is about 22-fold higher. In turn, `CCNC(=O)[C@H]1CCCN1C(=O)[C@H](CCCN=C(N)N)NC(=O)[C@H](CC(C)C)NC(=O)[C@@H](Cc1c[nH]c2ccccc12)NC(=O)[C@H](Cc1ccc(O)cc1)N(C)C(=O)[C@H](CO)NC(=O)[C@H](Cc1c[nH]c2ccccc12)NC(=O)CCc1ccc(F)cc1F` showed a Ki of 0.039 nM. This Ki is about 8.9-fold lower than that of the compound before.

`CCNC(=O)[C@H]1CCCN1C(=O)[C@H](CCCN=C(N)N)NC(=O)[C@H](CC(C)C)NC(=O)[C@@H](Cc1ccc(O)cc1)NC(=O)[C@@H](Cc1ccc(O)cc1)NC(=O)[C@H](CO)NC(=O)[C@@H](Cc1c[nH]c2ccccc12)NC(=O)CCc1ccc(F)cc1` showed a Ki of 0.01 nM. The same measure for `CC(C)C[C@H](NC(=O)[C@@H](CCCCNC(=O)c1cccnc1)NC(=O)[C@H](Cc1ccc(O)cc1)N(C)C(=O)[C@H](CO)NC(=O)[C@@H](Cc1cccc2ccccc12)NC(=O)CCc1ccc(F)cc1)C(=O)N[C@@H](CCCCNC(C)C)C(=O)N1CCC[C@H]1C(=O)N[C@H](C)C(N)=O` ({Propanoyl(3-(4-F-phenyl))}-[d1Nal]S[NMeY][dK](Nicotinoyl)L[Lys(iPr)]P[dA]-NH2): 0.02 nM. In the case of `CCNC(=O)[C@H]1CCCN1C(=O)[C@H](CCCN=C(N)N)NC(=O)[C@H](CC(C)C)NC(=O)[C@@H](Cc1c[nH]c2ccccc12)NC(=O)[C@H](Cc1ccc(O)cc1)NC(=O)[C@@H]1CCCN1C(=O)[C@H](Cc1c[nH]c2ccccc12)NC(=O)CCc1ccc(F)cc1`, the Ki is 0.832 nM. Against the preceding compound, the Ki is about 42-fold higher. `CCNC(=O)[C@H]1CCCN1C(=O)[C@H](CCCCNC(C)C)NC(=O)[C@H](CC(C)C)NC(=O)[C@@H](CCCCNC(=O)c1cccnc1)NC(=O)[C@H](Cc1ccc(O)cc1)N(C)C(=O)[C@H](CO)NC(=O)[C@H](Cc1cccc2ccccc12)NC(=O)CCc1ccc(F)cc1` had a Ki of 0.002 nM. Regarding `CCNC(=O)[C@@H]1CCCN1C(=O)[C@H](CCCN=C(N)N)NC(=O)[C@H](CC(C)C)NC(=O)[C@@H](Cc1c[nH]c2ccccc12)NC(=O)[C@H](Cc1ccc(O)cc1)NC(=O)[C@H](CO)NC(=O)[C@H](Cc1c[nH]c2ccccc12)NC(=O)CCc1ccc(O)cc1` (Desaminotyrosyl-WSY[dW]LRP-NHEt), affinity was put at a Ki of 0.085 nM. The figure for `CCNC(=O)[C@@H]1CCCN1C(=O)[C@H](CCCN=C(N)N)NC(=O)[C@H](CC(C)C)NC(=O)[C@@H](Cc1c[nH]c2ccccc12)NC(=O)[C@H](Cc1ccc(O)cc1)NC(=O)[C@H](CO)NC(=O)[C@H](Cc1c[nH]c2ccccc12)NC(=O)CCc1ccc(C(F)(F)F)cc1` is 0.275 nM; for `CCNC(=O)[C@H]1CCCN1C(=O)[C@H](CCCN=C(N)N)NC(=O)[C@H](CC(C)C)NC(=O)[C@@H](CCCCNC(=O)c1cccnc1)NC(=O)[C@H](Cc1ccc(O)cc1)NC(=O)[C@H](CO)NC(=O)[C@H](Cc1c[nH]c2ccccc12)NC(=O)CCc1ccc(F)cc1` it is 0.023 nM.

For the compound `CCNC(=O)[C@@H]1CCCN1C(=O)[C@H](CCCN=C(N)N)NC(=O)[C@H](CC(C)C)NC(=O)[C@@H](Cc1c[nH]c2ccccc12)NC(=O)[C@H](Cc1ccc(O)cc1)NC(=O)[C@H](CO)NC(=O)[C@H](Cc1ccc(O)cc1)NC(=O)CCc1ccc(Cl)cc1` ({Propanoyl(3-(4-Cl-Ph))}-YSY[dW]LRP-NHEt), the affinity, expressed as Ki, was 0.076 nM. `CCNC(=O)[C@@H]1CCCN1C(=O)[C@H](CCCN=C(N)N)NC(=O)[C@H](CC(C)C)NC(=O)[C@@H](Cc1c[nH]c2ccccc12)NC(=O)[C@H](Cc1ccc(O)cc1)NC(=O)[C@H](CO)NC(=O)[C@H](Cc1c[nH]c2ccccc12)NC(=O)c1cc2cc(F)ccc2[nH]1`: the affinity corresponds to a Ki of 12.3 nM. On to `CCNC(=O)[C@H]1CCCN1C(=O)[C@H](CCCN=C(N)N)NC(=O)[C@H](CC(C)C)NC(=O)[C@@H](CCCCNC(=O)c1cccnc1)NC(=O)[C@H](Cc1ccc(O)cc1)N(C)C(=O)[C@H](CO)NC(=O)[C@H](Cc1c[nH]c2ccccc12)NC(=O)CCc1ccc(F)cc1F`, for which the Ki was 0.02 nM. `CCNC(=O)[C@H]1CCCN1C(=O)[C@H](CCCN=C(N)N)NC(=O)[C@H](CC(C)C)NC(=O)[C@@H](Cc1c[nH]c2ccccc12)NC(=O)[C@H](Cc1ccc(O)cc1)NC(=O)[C@H](CO)NC(=O)[C@@H]1CCCN1C(=O)CCc1ccc(F)cc1` gave an inhibition constant Ki of 0.012 nM. On to `CCNC(=O)[C@@H]1CCCN1C(=O)[C@H](CCCN=C(N)N)NC(=O)[C@H](CC(C)C)NC(=O)[C@@H](Cc1c[nH]c2ccccc12)NC(=O)[C@H](Cc1ccc(O)cc1)NC(=O)[C@H](CO)NC(=O)[C@H](Cc1ccc(O)cc1)NC(=O)CCc1ccc(F)cc1`, for which affinity was put at a Ki of 0.022 nM.
